According to PMC7981784 (Journal of medicinal chemistry, 2020):

Tests used:
HL60 (No MLL fusion) = assay: Cell growth inhibition assay; assay type: cell-based, human; details: ratio of cell growth IC50 values
HOXA9 gene expression [1] = assay: Pharmacodynamics in MV4; assay type: in vivo, mice; details: for effect in suppressing expression of HOXA9 gene: single intravenous dose 10 mg/kg, 24 hr, MV4;11 tumors in mice
Method in brief: (§1)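 Mice bearing subcutaneous MV4;11 xenografts received a single IV dose of vehicle or test compound: 10 mg/kg with tumors taken at 24 h, or 25 mg/kg with tumors taken at 6, 24 and 48 h; 3 mice per time point. Tumors were snap-frozen in liquid N2 and powdered. Total RNA was reverse-transcribed and HOXA9 and MEIS1 quantified by TaqMan real-time PCR. Comparative Ct method, normalized to GAPDH, expressed relative to vehicle.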

SCID mice = assay: Tolerability studies in mice; assay type: in vivo
Method in brief: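 Female SCID mice, three per group, were dosed with test compound on days 1, 3 and 5 for one week. Mice were weighed and checked for clinical signs of toxicity. Weight loss greater than 10% was counted as toxic.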

MEIS1 gene expression [2] = details: single dose 50 mg/kg intravenous; previous study; cited from earlier work
HOXA9 gene expression [3] = details: single dose 50 mg/kg intravenous; previous study; cited from earlier work
MEIS1 gene expression [4] = assay: Pharmacodynamics in MV4; assay type: in vivo, mice; details: single intravenous dose 25 mg/kg; 6, 24 and 48 h
Method in brief: as §1

MV4;11 xenograft tumor = assay: In vivo antitumor efficacy in the MV4
Method in brief: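 Female C.B-17 SCID mice received 5 × 10^6 MV4;11 cells subcutaneously in the flank, in 1:1 PBS/Matrigel (final Matrigel 5 mg/mL). At tumor volumes of 60–140 mm3, mice were randomized into groups of 7. Test compound was given IV in 10% PEG 400:3% Cremophor EL:87% PBS at 10 or 25 mg/kg, every other day, 3 times per week, for 11 doses; controls got vehicle. Caliper volume = (A×B2)/2. Tumor volume and body weight were measured 2–3 times weekly during treatment and at least weekly afterwards.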

[5] = 25 mg/kg every other day (three times a week) for one week
[6] = intravenous 10 mg/kg every other day (three times a week) for one week

SMILES | cellular selectivity for MLL leukemia cells over HL-60 (non-MLL leukemia cells) (HL60 (No MLL fusion)) [fold] | effect in suppressing expression of HOXA9 gene (HOXA9 gene expression [1]) | animal weight loss (SCID mice; [5]) [%] | tolerability (SCID mice; [6]) | cellular selectivity for MV4;11 and MOLM-13 cell lines over HL-60 cell line (HL60 (No MLL fusion)) [times] | further results
COC(=O)N[C@H]1CCC[C@@H]1[C@](CN1CCC1)(c1cccc(F)c1)C1CCN(CC2CN(c3ccc(S(=O)(=O)C4CN(C(=O)/C=C/CN5CCC5)C4)cc3)C2)CC1 [Compound 14, Methyl ((1S,2R)-2-((S)-2-(azetidin-1-yl)-1-(1-((1-(4-((1-((E)-4-(azetidin-1-yl)but-2-enoyl)azetidin-3-yl)sulfonyl)phenyl)azetidin-3-yl)methyl)piperidin-4-yl)-1-(3-fluorophenyl)ethyl)cyclopentyl)carbamate] | > 700 |  |  |  |  | 
COC(=O)N[C@H]1CCC[C@@H]1[C@](CN1CCC1)(c1cccc(F)c1)C1CCN(CC2CN(c3ccc(S(=O)(=O)C4CN(C(=O)/C=C/CN5CCCC5)C4)cc3)C2)CC1 [Compound 15, Methyl ((1S,2R)-2-((S)-2-(azetidin-1-yl)-1-(3-fluorophenyl)-1-(1-((1-(4-((1-((E)-4-(pyrrolidin-1-yl)but-2-enoyl)azetidin-3-yl)sulfonyl)phenyl)azetidin-3-yl)methyl)piperidin-4-yl)ethyl)cyclopentyl)carbamate] | > 200 | significant but modest effect | > 10 | well tolerated |  | 
COC(=O)N[C@H]1CCC[C@@H]1[C@](CN1CCC1)(c1cccc(F)c1)C1CCN(CC2CN(c3ccc(S(=O)(=O)C4CN(C(=O)/C=C/CN(C)C)C4)cc3)C2)CC1 [Compound 10, Methyl ((1S,2R)-2-((S)-2-(azetidin-1-yl)-1-(1-((1-(4-((1-((E)-4-(dimethylamino)but-2-enoyl)azetidin-3-yl)sulfonyl)phenyl)azetidin-3-yl)methyl)piperidin-4-yl)-1-(3-fluorophenyl)ethyl)cyclopentyl)carbamate] |  | significant but modest effect | > 10 | well tolerated | > 300 | 
COC(=O)N[C@H]1CCC[C@@H]1[C@](C#N)(c1cccc(F)c1)C1CCN(CC2CN(c3ccc(S(=O)(=O)C4CN(C(=O)/C=C/CN(C)C)C4)cc3)C2)CC1 [Compound M-525] |  |  |  |  |  | suppression of MEIS1 gene expression in MV4;11 xenograft tumor tissue (MEIS1 gene expression [2]): strong suppression; suppression of HOXA9 gene expression in MV4;11 xenograft tumor tissue (HOXA9 gene expression [3]): strong suppression
COC(=O)N[C@H]1CCC[C@@H]1[C@](CN(C)C)(c1cccc(F)c1)C1CCN(CC2CN(c3ccc(S(=O)(=O)C4CN(C(=O)/C=C/CN(C)C)C4)cc3)C2)CC1 [Compound 9, Methyl ((1S,2R)-2-((S)-2-(dimethylamino)-1-(1-((1-(4-((1-((E)-4-(dimethylamino)but-2-enoyl)azetidin-3-yl)sulfonyl)phenyl)azetidin-3-yl)methyl)piperidin-4-yl)-1-(3-fluorophenyl)ethyl)cyclopentyl)carbamate] |  |  |  |  | > 300 | 
COC(=O)N[C@H]1CCC[C@@H]1[C@](CN1CCC1)(c1cccc(F)c1)C1CCN(CC2CN(c3ccc(S(=O)(=O)C4CN(C(=O)/C=C/CN5CCCCC5)C4)cc3)C2)CC1 [Compound 16, Methyl ((1S,2R)-2-((S)-2-(azetidin-1-yl)-1-(3-fluorophenyl)-1-(1-((1-(4-((1-((E)-4-(piperidin-1-yl)but-2-enoyl)azetidin-3-yl)sulfonyl)phenyl)azetidin-3-yl)methyl)piperidin-4-yl)ethyl)cyclopentyl)carbamate] |  | significant but modest effect |  | well tolerated |  | suppression of MEIS1 gene expression in tumor tissue (MEIS1 gene expression [4]): effectively suppresses; effect on tumor growth over vehicle control (MV4;11 xenograft tumor; 10 mg/kg IV every other day, 3 times per week, 11 doses): no effect on tumor growth; body weight change and drug-related toxicity (MV4;11 xenograft tumor; 10 or 25 mg/kg IV, during and after treatment): no significant weight change; suppression of HOXA9 gene expression in tumor tissue (HOXA9 gene expression [1]; single intravenous dose 25 mg/kg, 6, 24 and 48 h): effectively suppresses; tolerability (SCID mice; [5]): well tolerated
